The subject of test [1] is Trypanosoma cruzi. In words: Antitrypanosomal activity against epimastigotes of Trypanosoma cruzi at 100 uM after 72 hrs by MTT assay. In kind it is functional, organism-based. (Tetrazolium assays rely on reduction of a dye to a coloured formazan, in cell work by metabolically active cells.)
Test [2] deals with Leishmania amazonensis. In words: Antileishmanial activity against Leishmania amazonensis MPRO/BR/1972/M1841-LV-79 at 100 uM after 72 hrs by MTT assay. It counts as functional, organism-based.
Test [3] has as its system Leishmania chagasi. In words: Antileishmanial activity against Leishmania chagasi MHOM/BR/1974/PP75 at 100 uM after 72 hrs by MTT assay. It counts as functional, organism-based.
For test [4], the system named is Leishmania amazonensis. In words: Antileishmanial activity against Leishmania amazonensis MPRO/BR/1972/M1841-LV-79 after 72 hrs by MTT assay. In kind it is functional, organism-based. To be noted: MPRO/BR/1972/M1841-LV-79, 72 h. The procedure, abridged:
(§1)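 Promastigotes from 4-day-old LIT cultures (10% heat-inactivated FCS), seeded at 8 × 10^6 parasites/mL. Compounds dissolved in DMSO, tested at 10 concentrations from 100 to 0.098 μg/mL. 72 h at 28 °C. MTT-PMS added, 75 min in dark at 28 °C, then 10% SDS for 30 min at room temperature. Absorbance read at 490 nm. Triplicate per concentration, IC50 from percentage cytotoxicity. Pentamidine isothionate was the reference drug.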

The test system of test [5] is Leishmania chagasi. In words: Antileishmanial activity against Leishmania chagasi MHOM/BR/1974/PP75 after 72 hrs by MTT assay. It counts as functional, organism-based. To be noted: MHOM/BR/1974/PP75, 72 h. The method in brief:
as §1

A short description of test [6]: Selectivity index, ratio of IC50 for Balb/c mouse peritoneal macrophages to IC50 for epimastigotes of Trypanosoma cruzi. The method in brief:
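Ratio of IC50 in Balb/c peritoneal macrophages (24 h MTT) to IC50 against T. cruzi Y-strain epimastigotes (72 h MTT, 28 °C).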

Test [7] deals with Trypanosoma cruzi. In words: Antitrypanosomal activity against epimastigotes of Trypanosoma cruzi after 72 hrs by MTT assay. It counts as functional, organism-based. The method in brief:
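Y-strain epimastigotes grown axenically at 28 °C in LIT with 10% FCS, harvested at 7 days (exponential phase). Test wells held 1 × 10^7 parasites/mL. Compounds from DMSO stock at 10 concentrations spanning 100–0.098 μg/mL. 72 h at 28 °C. MTT-PMS added, 75 min in dark, then 10% SDS for 30 min. Read at 595 nm, triplicate. Benznidazole served as reference.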

The nature of test [8]: Cytotoxicity against Balb/c mouse peritoneal macrophages after 24 hrs by MTT assay. In kind it is cell-based. Conditions: Peritoneal macrophage cell. The procedure, abridged: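 Thioglycolate-elicited peritoneal macrophages (3 mL of 3% given i.p., harvested 3 days later by PBS pH 7.2 lavage). Cells in RPMI 1640 with 5% FCS, antibiotics and mercaptoethanol, stock suspension at 5 × 10^6 cells/mL. Mixed 1:1 with test solution, 24 h at 37 °C, 7.5% CO2. MTT added for 3 h, formazan dissolved in 2-propanol, OD read at 590 nm versus RPMI-only control. Triplicate.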

Calls of active or inactive are those of the source. The calls are words filed in the database; no cut-off is given here. A value given as a limit tells only on which side of the number the result lay.

For orientation: IC50 means the point on the concentration scale where inhibition reaches its midpoint. Read a low IC50 as greater potency in that assay.

As to `CC(=O)OC[C@]12[C@H](OC(C)=O)[C@@H](OC(=O)c3ccccc3)[C@@H]3[C@@H](OC(C)=O)[C@@]14O[C@@]3(C)COC(=O)c1cccnc1CCC(C)C(=O)O[C@@H]([C@H](OC(C)=O)[C@@H]2OC(C)=O)[C@]4(C)O` (stereo partly specified), the outcome in the test on Trypanosoma cruzi [1], in the test on Leishmania amazonensis [2] and with Leishmania chagasi [3] was inactive.

Regarding `N=C(N)c1ccc(OCCCCCOc2ccc(C(=N)N)cc2)cc1` [PENTAMIDINE], the IC50 worked out at 7 µM in the test on Leishmania amazonensis [4] and 5.1 µM in the test with Leishmania chagasi [5].

Consider `CC(=O)OC[C@]12[C@H](OC(C)=O)[C@H](OC(C)=O)[C@@H]3[C@@H](OC(C)=O)[C@@]14O[C@@]3(C)COC(=O)c1cccnc1C(C)C(C)C(=O)O[C@@H]([C@H](OC(C)=O)[C@@H]2OC(=O)c1ccccc1)[C@]4(C)O` (stereo partly specified), for which the result with Trypanosoma cruzi [1], in the test on Leishmania amazonensis [2] and in the test on Leishmania chagasi [3] was inactive.

With `CC(=O)OC[C@]12[C@H](OC(C)=O)[C@@H](OC(=O)c3ccccc3)[C@@H]3[C@@H](OC(C)=O)[C@@]14O[C@@]3(C)COC(=O)c1cccnc1[C@@H](C)[C@H](C)C(=O)O[C@@H]([C@H](OC(C)=O)[C@@H]2OC(C)=O)[C@]4(C)O`, in test [6], the “Ratio IC50” value stood at 44. Besides, the IC50 in the test on Leishmania amazonensis [4] is above 100 µM; in the test on Trypanosoma cruzi [7], 41.9 µM; with Leishmania chagasi [5], 1.4 µM; in test [8], 1850 µM.

Turning to `CC(=O)OC[C@]12[C@H](OC(C)=O)[C@@H](OC(=O)c3ccccc3)[C@@H]3[C@@H](O)[C@@]14O[C@@]3(C)COC(=O)c1cccnc1[C@@H](C)[C@H](C)C(=O)O[C@@H]([C@H](OC(C)=O)[C@@H]2OC(C)=O)[C@]4(C)O` [ILICIFOLIUNINE A], in test [6], the “Ratio IC50” value stood at 46.2. Also, the IC50 in the test with Leishmania amazonensis [4] is above 100 µM; in the test on Trypanosoma cruzi [7], 27.7 µM; in the test with Leishmania chagasi [5], above 100 µM; in test [8] it was 1280 µM.

As for `O=C(Cn1ccnc1[N+](=O)[O-])NCc1ccccc1` [BENZNIDAZOLE], the “Ratio IC50” value in test [6] was 26.7. In addition, the IC50 stood at 42.7 µM in the test with Trypanosoma cruzi [7] and 1140 µM in test [8].

These data come from ChEMBL document CHEMBL2046375, “Antiprotozoal sesquiterpene pyridine alkaloids from Maytenus ilicifolia” (J Nat Prod, 2012).
